E coli WT exp: E. coli BW25113 growth inhibition, expanded screen; OD600 absorbance; growth inhibition, % at 100 µM; actives 0.15% (n = 98,000); AID 710;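 active = growth inhibition above about 50% at one test dose, limit read from the data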;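 also: growth measured after 20 h incubation at 37 °C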
PostGolgi yeast: growth inhibition of a yeast mutant, post-Golgi transport screen; post-Golgi transport phenotypic cell assay; inhibition, % at 10 µM; actives 0.9% (n = 98,000); AID 739;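 also: yeast cells grown in 1536-well plates; yeast grown about 18 h at 30C before absorbance read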
PostGolgi ctrl: yeast control strain growth, post-Golgi counter-screen | efflux-deficient yeast background strain, growth absorbance A615, 16 h | inhibition, % at 10 µM | actives 5% (n = 98,000)
Cav32 inh: human Cav3.2 channel inhibition, primary screen | O95180 | Cav3.2-expressing cells, Fluo-4 calcium fluorescence FDSS; hits give low values | B-score at 10 µM | actives 4% (n = 100,000) | AID 449739;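 active = single-dose well whose peak fluorescence ratio is a statistical outlier from its plate by either plate-standardised score or position-corrected B-score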
Ecoli tolC: blocks growth of E. coli BW25113 tolC mutant. actives 2.2% (n = 65,000). AID 573. growth inhibition, % at 10 µM (by protocol). OD615;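 active = growth inhibition at or above a cutoff equal to the mean over every tested compound plus 3 SD, cut at about 60% in these data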;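 also: growth measured after 20 h incubation at 37 °C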
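Doses: one dose of 10 µM final / Material: E. coli BW25113 ΔtolC::kan, tolC deletion mutant strain / Buffer or medium: LB with kanamycin 50 µg/mL / Evaluation: percent growth inhibition / Detection: optical density read at 615 nm / Incubation: 37 °C, 20 h exposure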
Pyk2 oligo antag: Pyk2 (human) oligomerization antagonism. z-score (the deposit names both 25 µM and 10 µM). actives 0.83% (n = 99,000). Q293 cells, Pyk2 FERM NanoBiT luminescence; hits give low values;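 active = Z-score of -3 or lower, scaled per plate to the spread of control and sample wells; inactive = z-score above -3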;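 also: negative z-score means lost luminescence so less FERM oligomerization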
Active calls of the source: *; · = not tested or not shown. Sampled rows, rich in hits. Any-hit rate of the full collection: about 8.7%. Rule as the data show it, unless noted: active = inhibition above about 30%; inactive = the rest.

SMILES	E coli WT exp	PostGolgi yeast	PostGolgi ctrl	Cav32 inh	Ecoli tolC	Pyk2 oligo antag
O=C(Nn1c(-c2ccccc2)nc2ccccc2c1=O)C1CCC1	-2	5	0	-0.037	-22	0.32
Fc1ccc(Sc2cc(Cl)c(-c3ccccc3)nn2)cc1	-8	-3	39*	-1.6	·	-3.5*
Cc1ccc(S(=O)(=O)CC#CCOC(=O)c2ccc([N+](=O)[O-])cc2)cc1	14	4	-1	-0.037	·	·
COc1ccc(OC)c(CN2CCCC(CO)C2)c1 (stereo not drawn)	2	-1	3	0.075	·	-0.16
Fc1cccc2sc(Nc3nnc(-c4ccco4)o3)nc12	-6	5	24	-0.92	99*	-0.28
COc1cc(C(=O)n2nc(C)cc2C)ccc1O	6	6	19	1.1	·	0.71
Cn1c(=O)n(Cc2ccc(F)cc2)c(=O)c2c1nc1n2CCCN1Cc1ccccc1	-8	2	45*	-4.5	13	-0.18
N#Cc1c(SCc2ccccc2)nc(N2CCOCC2)c2c1CCCC2	-24	-11	15	-5.4*	20	-1.8
CC(C)CC(=O)Nc1nnn(C)n1	-4	2	2	-1.4	-37	0.09
O=C(CCCOc1ccc(Cl)cc1Cl)N/N=C\C1CCCCC1	0	-1	17	0.17	·	1.1
O=C(Nc1ccc2c(c1)OCO2)C(c1ccc(Cl)cc1)N1CCN(C(=O)c2ccco2)CC1 (stereo not drawn)	-8	7	12	-4.3*	39	-0.84
CCCCCCCCSc1nnc(CSc2nc3nc(C)cc(C)n3n2)o1	5	4	15	-1.2	·	0.14
COc1ccc2c(c1)CCc1c(C(=O)N3CCOCC3)noc1-2	-3	19	-1	0.84	-2	-0.78
Cc1cccc2nc(CSc3nnc4ccccn34)cn12	3	1	2	-0.21	·	1.2
Cn1c(C(=O)N2CCCC(C(=O)NCCCc3ccccc3)C2)cc2sccc21 (stereo not drawn)	-6	-4	8	-4.2*	33	0.52
CCOc1ccc(C(=S)N2CCOCC2)cc1OCC	-4	-1	17	0.055	·	2.3
Cc1ccc(C(=O)C2CCN(CC(=O)Nc3nc(C)cs3)CC2)cc1	1	-3	4	-1.3	·	0.76
CCNC(=O)COc1ccc(S(=O)(=O)Nc2ccccc2)cc1	-1	5	4	0.71	·	0.55
CCOC(=O)N1CCN(CC(O)COc2ccccc2C(C)CC)CC1 (stereo not drawn)	2	50*	26	-0.12	-7	-0.13
N#C[C@H]1C2OC2c2ccccc2N1C(=O)c1ccccc1 (stereo partly drawn)	·	·	·	0.71	·	·
Cc1ccc(NS(=O)(=O)c2cc(C(=O)NCc3ccccn3)ccc2Cl)cc1C	7	0	-8	-0.072	·	1.2
CC(C)(C)C(=O)C(Cc1ccccc1Cl)n1cncn1 (stereo not drawn)	4	99*	94*	0.31	·	-0.01
O=C(Nc1ccc(OC(=O)c2ccco2)cc1)c1ccco1	-5	-1	0	0.16	8	0.33
Cc1cccc(OCCNc2cc(N3CCN(C)CC3)ccc2[N+](=O)[O-])c1	·	·	·	·	·	-2.1
COCCCNC(=O)c1ccccc1Oc1ccccc1	-1	14	0	·	-15	0.49
SMILES	E coli WT exp	PostGolgi yeast	PostGolgi ctrl	Cav32 inh	Ecoli tolC	Pyk2 oligo antag
CCCCN(Cc1ccccc1)C(=O)C1CCCN(S(=O)(=O)c2cnc[nH]2)C1 (stereo not drawn)	5	0	2	-0.35	6	·
Cc1c(CCO)c(=O)n(-c2ccccc2)n1S(=O)(=O)c1ccc(Cl)cc1	-3	-6	-3	0.14	·	-0.03
CC(C)C(C)(C#N)NC(=O)CSc1ncnc2sc(-c3ccccc3)cc12 (stereo not drawn)	-14	-12	40*	-0.34	·	-1.3
O=C(Nc1nc(SCc2ccc(F)cc2)ns1)c1ccco1	·	·	·	-2.2	81*	0.44
Cn1c(=O)c2c3c(sc2n2c(SCC(N)=O)nnc12)CC(C(C)(C)C)CC3 (stereo not drawn)	6	3	11	4.2*	12	-0.05
Cc1cc(C(C)(C)C)oc1C(=O)N(CC(=O)NC1CCCC1)c1c(C)cccc1C	-6	-10	18	-1.6*	·	-1.3
CC1CCCCN1Cc1nc2c(c(=O)n(C)c(=O)n2C)n1CCc1ccccc1 (stereo not drawn)	8	-5	38*	-0.55	·	0.68
Cc1ccc(Cn2ccc(NC(=O)c3c(-c4ccccc4Cl)noc3C)n2)cc1	-10	0	10	-5.5*	14	-1.2
COc1c2occc2c(OC)c2c(=O)cc(C(F)(F)C(F)(F)F)oc12	-17	-3	0	-0.51	8	-3.2*

Bioassay records deposited in PubChem by several laboratories.
